Experimental data reported in ChEMBL document CHEMBL4020761, “Exploration of pyrrole derivatives to find an effective potassium-competitive acid blocker with moderately long-lasting suppression of gastric acid secretion” (Bioorg Med Chem, 2017).
Activity calls are given as the source filed them. The calls are words filed in the database; no cut-off is given here.

What was measured:
[1] = Plasma concentration in Sprague-Dawley rat at 0.2 mg/kg, iv administered as cassette dose after 10 mins by LC-MS/MS analysis; type: ADME, organism-based
Method in brief: (§1)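 Fasted male Sprague-Dawley rats given compounds iv by cassette dosing at 0.2 mg/kg (as free base). Plasma and stomach sampled at 10 min, 1, 4 and 24 h. Plasma and 20% stomach homogenate in saline deproteinized with acetonitrile containing internal standard, then LC/MS/MS. AUC calculated for plasma and stomach. Values are averages of three rats.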

[2] = Drug uptake in Sprague-Dawley rat stomach at 0.2 mg/kg, iv administered as cassette dose after 1 hr by LC-MS/MS analysis; type: ADME, organism-based; details: read-out: Drug uptake; method in brief: as §1
[3] = Drug uptake in Sprague-Dawley rat stomach at 0.2 mg/kg, iv administered as cassette dose after 4 hrs by LC-MS/MS analysis; type: ADME, organism-based; details: read-out: Drug uptake; method in brief: as §1
[4] = Plasma concentration in Sprague-Dawley rat at 0.2 mg/kg, iv administered as cassette dose after 1 hr by LC-MS/MS analysis; type: ADME, organism-based; method in brief: as §1
Rattus norvegicus [5] = assay: Inhibition of histamine-induced acid secretion in Jcl:Sprague-Dawley rat gastric at 1 mg/kg, iv pretreated for 3 mins after pylorus ligation followed by histamine.2HCl treatment measured after 3 hrs by titration method relative to control; type: functional
Method in brief: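 Anesthetized rats dosed iv at 1 mg/kg. Total acid output over 3 h after histamine injection compared with vehicle-treated rats.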

[6] = AUC in Sprague-Dawley rat plasma at 0.2 mg/kg, iv administered as cassette dose by LC-MS/MS analysis; type: ADME, organism-based; method in brief: as §1
CYP3A4 = CYP3A4 (Homo sapiens, UniProt P08684); assay: Inhibition of CYP3A4 (unknown origin) expressed in insect cells at 10 uM using testosterone as substrate after 15 mins by HPLC analysis relative to control; type: ADME; details: recombinant CYP3A4 expressed in insect cells, probe testosterone
CYP3A4, sequence (P08684 whole entry): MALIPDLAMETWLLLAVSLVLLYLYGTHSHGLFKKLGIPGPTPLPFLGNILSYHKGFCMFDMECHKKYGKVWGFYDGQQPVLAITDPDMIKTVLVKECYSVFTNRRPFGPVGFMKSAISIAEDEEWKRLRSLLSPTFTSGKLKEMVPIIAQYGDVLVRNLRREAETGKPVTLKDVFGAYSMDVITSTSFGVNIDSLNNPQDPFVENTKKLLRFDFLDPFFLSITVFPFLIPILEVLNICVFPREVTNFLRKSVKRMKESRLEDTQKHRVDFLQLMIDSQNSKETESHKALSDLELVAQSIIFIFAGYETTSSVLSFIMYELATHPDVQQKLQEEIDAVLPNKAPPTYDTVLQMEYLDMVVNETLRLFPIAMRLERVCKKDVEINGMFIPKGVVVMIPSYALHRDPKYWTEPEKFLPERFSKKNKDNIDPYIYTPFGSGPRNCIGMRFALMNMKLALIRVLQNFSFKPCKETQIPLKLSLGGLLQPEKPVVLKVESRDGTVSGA
Method in brief: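 Testosterone substrate at 100 μmol/L with 10 nmol/L insect-cell-expressed CYP3A4 and 10 μmol/L test compound, incubated 15 min at 37 °C. 6β-hydroxytestosterone quantified by HPLC with UV detection.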

[7] = Lipophilicity, log D of the compound at pH 7.4 by HPLC analysis; type: physicochemical; details: buffer
Method in brief: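 At pH 7.4, log D derived from HPLC retention time relative to standard compounds.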

hERG (KCNH2) = hERG (KCNH2) (Homo sapiens, UniProt Q12809); assay: Inhibition of human ERG expressed in HEK cells at 10 uM at -75 mV holding potential by Whole-cell voltage clamp assay relative to control; type: cell-based; details: HEK cells expressing human ERG
hERG (KCNH2), sequence (Q12809 whole entry): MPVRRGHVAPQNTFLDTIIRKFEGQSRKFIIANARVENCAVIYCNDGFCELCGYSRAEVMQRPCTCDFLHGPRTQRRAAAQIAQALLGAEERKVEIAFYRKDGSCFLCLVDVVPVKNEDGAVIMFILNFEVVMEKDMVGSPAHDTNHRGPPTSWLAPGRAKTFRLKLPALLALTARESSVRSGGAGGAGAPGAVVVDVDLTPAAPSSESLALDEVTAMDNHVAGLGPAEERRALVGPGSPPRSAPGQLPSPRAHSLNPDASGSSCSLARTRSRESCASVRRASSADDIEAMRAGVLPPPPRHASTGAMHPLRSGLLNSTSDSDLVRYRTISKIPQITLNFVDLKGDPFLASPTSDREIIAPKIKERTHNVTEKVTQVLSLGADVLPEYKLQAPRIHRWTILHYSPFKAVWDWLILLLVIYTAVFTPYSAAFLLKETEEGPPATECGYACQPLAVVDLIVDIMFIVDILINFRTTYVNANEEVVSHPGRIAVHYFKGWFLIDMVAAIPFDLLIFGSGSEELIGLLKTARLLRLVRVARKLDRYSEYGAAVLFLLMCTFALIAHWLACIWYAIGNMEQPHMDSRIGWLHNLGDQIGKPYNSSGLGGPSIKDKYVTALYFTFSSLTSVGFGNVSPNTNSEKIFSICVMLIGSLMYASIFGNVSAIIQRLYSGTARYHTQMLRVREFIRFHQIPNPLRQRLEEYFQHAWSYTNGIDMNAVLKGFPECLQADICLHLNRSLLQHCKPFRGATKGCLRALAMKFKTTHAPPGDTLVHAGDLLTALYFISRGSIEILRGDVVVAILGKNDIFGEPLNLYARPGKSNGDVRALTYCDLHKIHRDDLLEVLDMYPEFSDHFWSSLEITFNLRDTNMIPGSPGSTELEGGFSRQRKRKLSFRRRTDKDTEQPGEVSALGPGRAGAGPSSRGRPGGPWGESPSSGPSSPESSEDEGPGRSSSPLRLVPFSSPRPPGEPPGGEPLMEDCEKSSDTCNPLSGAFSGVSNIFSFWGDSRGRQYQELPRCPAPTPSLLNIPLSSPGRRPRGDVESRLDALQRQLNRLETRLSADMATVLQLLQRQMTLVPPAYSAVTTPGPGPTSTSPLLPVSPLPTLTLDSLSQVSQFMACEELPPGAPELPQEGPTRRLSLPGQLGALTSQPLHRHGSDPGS

[8] = Inhibition of H+/K+-ATPase in porcine stomach gastric mucosal microsomes assessed as reduction in inorganic phosphate production using ATP as substrate preincubated for 30 mins followed by ATP addition in presence of KCl at pH 6.5 by malachite green reagent based colorimetric assay; design: species or system Sus scrofa
Stomach = assay: AUC in Sprague-Dawley rat stomach at 0.2 mg/kg, iv administered as cassette dose by LC-MS/MS analysis; type: ADME, organism-based; details: in vivo; method in brief: as §1
[9] = Drug uptake in Sprague-Dawley rat stomach at 0.2 mg/kg, iv administered as cassette dose after 10 mins by LC-MS/MS analysis; type: ADME, organism-based; details: read-out: Drug uptake; method in brief: as §1
[10] = Drug uptake in Sprague-Dawley rat stomach at 0.2 mg/kg, iv administered as cassette dose after 24 hrs by LC-MS/MS analysis; type: ADME, organism-based; details: read-out: Drug uptake; method in brief: as §1
[11] = Cytotoxicity against human HepG2 cells assessed as cellular ATP level at 100 uM after 1 day by ATPLite assay relative to control; type: cell-based; details: read-out: Activity
[12] = Plasma concentration in Sprague-Dawley rat at 0.2 mg/kg, iv administered as cassette dose after 4 hrs by LC-MS/MS analysis; type: ADME, organism-based; method in brief: as §1
Rattus norvegicus [13] = assay: Inhibition of histamine-induced acid secretion in Jcl:Sprague-Dawley rat assessed as increase in pH of gastric perfusate at 1 mg/kg, iv pretreated for 3 mins after pylorus ligation followed by histamine.2HCl treatment measured after 3 hrs by glass electrode method; type: functional, organism-based
Rattus norvegicus [14] = assay: Inhibition of histamine-induced acid secretion in Jcl:Sprague-Dawley rat assessed as increase in pH of gastric perfusate at 1 mg/kg, iv pretreated for 3 mins after pylorus ligation followed by histamine.2HCl treatment measured after 180 to 300 mins by glass electrode method; type: functional, organism-based
Canis familiaris [15] = assay: Inhibition of histamine-induced acid secretion in dog heidenhain pouch at 1 mg/kg, po treated 1 day after and 1 to 48 hrs before histamine.2HCl treatment measured 30 mins post histamine challenge by titration method; type: functional, organism-based; details: Canis lupus familiaris
Rattus norvegicus [16] = assay: Inhibition of histamine-induced acid secretion in Jcl:Sprague-Dawley rat assessed as pH of gastric perfusate at 1 mg/kg, iv pretreated for 3 mins after pylorus ligation followed by histamine.2HCl treatment measured after 3 hrs by glass electrode method (reference value: 2); type: functional
Canis familiaris [17] = assay: Inhibition of histamine-induced acid secretion in dog heidenhain pouch at 1 mg/kg, po treated 1 day after and 1 to 48 hrs before histamine.2HCl treatment measured up to 24 hrs post dose by titration method; type: functional, organism-based; details: Canis lupus familiaris
Method in brief: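 Heidenhain pouch dogs dosed orally at 1 mg/kg, with histamine-stimulated acid secretion followed over time, up to 24 h after dosing. Mean ± SE from three or four dogs.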

Rattus norvegicus [18] = assay: Inhibition of histamine-induced acid secretion in po dosed rat assessed as increase in pH of gastric perfusate pretreated for 1 hr followed by pylorus ligation and histamine.2HCl treatment measured after 3 hrs by glass electrode method; type: functional, organism-based
[19] = Dissociation constant, pKa of the compound; type: physicochemical
Method in brief: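 pH-metric titration across pH 2–12 with an Ag/AgCl pH electrode.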

[20] = Stability of the compound under acidic condition; type: physicochemical
[21] = Inhibition of CYP450 (unknown origin); type: ADME; details: human

SMILES	concentration at 10 min [1] [ng/mL]	concentration at 1 h [2] [ng/g]	concentration at 4 h [3] [ng/g]	concentration at 1 h [4] [ng/mL]	inhibition in vivo at 1 mg/kg (Rattus norvegicus [5]) [%]	AUC [6] [ng·h/mL]	inhibition at 0.25 h, 10 µM (CYP3A4) [%]	logD [7]	inhibition at 10 µM (hERG (KCNH2)) [%]	IC50 [8] [nM]	AUC (Stomach) [ng·h/g]	concentration at 10 min [9] [ng/g]	concentration at 24 h [10] [ng/g]	viability at 24 h, 100 µM [11] [%]	inhibition (Rattus norvegicus [14])	pH (Rattus norvegicus [16])	also measured
CNCc1cn(S(=O)(=O)c2cc(OC)ccn2)c(-c2cccnc2F)c1F	37.2	773	268	10.1	95	38	19	0.51	38.7	140	4964	617	8.8	84.5	–	–	–
CNCc1cn(S(=O)(=O)c2cccnc2C)c(-c2cccnc2F)c1F	25.3	577	300	8	92	32	30.1	0.48	14.8	210	4806	507	–	97.4	–	–	concentration at 4 h [12]: 0.3 ng/mL
CNCc1cn(S(=O)(=O)c2cccc(C)n2)c(-c2cccnc2F)c1F	41.7	999	527	10.3	91	41	22.9	0.71	13.9	210	8550	1080	3.3	83.8	–	–	–
CNCc1cn(S(=O)(=O)c2cccc(OC)n2)c(-c2cccnc2F)c1F	43.5	1260	971	14.9	98	50	55.8	1.03	82.3	150	14434	773	47.9	69.8	–	–	inhibition (Rattus norvegicus [13]): Active
CNCc1cn(S(=O)(=O)c2ccccn2)c(-c2cccnc2F)c1F	36	809	337	7.9	95	33	7.7	0.44	9	97	5757	617	2.1	94.8	inactive	5	inhibition (Canis familiaris [15]): Active
CNCc1cn(S(=O)(=O)c2ccc(C)nc2)c(-c2cccnc2F)c1F	40.1	1120	1180	10.8	97	41	-1.2	0.62	24.8	180	18284	672	219	76.7	inactive	–	inhibition (Rattus norvegicus [13]): Active
CNCc1cn(S(=O)(=O)c2cncc(F)c2)c(-c2cccnc2F)c1F	43	606	425	8.3	99	38	27	0.83	22.7	200	6599	330	38.3	88.9	inactive	>5	–
CNCc1cn(S(=O)(=O)c2cc(C)ccn2)c(-c2cccnc2F)c1F	39.4	927	682	8.1	92	35	4.3	0.48	45.1	73	10378	947	28.9	85.5	inactive	6	inhibition (Canis familiaris [17]): Active; inhibition (Rattus norvegicus [18]): Dose-dependent effect; inhibition (Canis familiaris [15]): Active; pKa [19]: 8.73; Stability [20]: Stable; inhibition (INH) [21]: Not Active
